Assay results: ChEMBL document CHEMBL1135826, “Antimicrobial peptides: synthesis and antibacterial activity of linear and cyclic drosocin and apidaecin 1b analogues” (2002)
≈ marks a conversion by molar mass, not a printed value. Where a SMILES comes first, the peptide text is derived from it. The star is where a group is joined. X2 = CC(=O)N[C@@H]1[C@@H](O)[C@H](O)[C@@H](CO)O[C@@H]1*; βGal = OC[C@H]1O[C@@H](*)[C@H](O)[C@@H](O)[C@H]1O; X1 = OC[C@H]1O[C@H](*)[C@H](O)[C@@H](O)[C@H]1O

Tests used:
[1] = tested on: Staphylococcus aureus; assay: Minimum inhibitory concentration (lowest peptide concentration) required to prevent visible bacterial growth after 18 hr of incubation at 37 C in Mueller-Hinton broth against Staphylococcus aureus G; format: functional
How it was run: (§1)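 Broth microdilution susceptibility test per NCCLS guidelines, in Mueller–Hinton broth with about 1.5–2.0 × 10^5 CFU/mL inoculum. Plates were incubated 18 h at 37 °C. MIC was taken as the lowest peptide concentration with no visible growth. Strains were ATCC strains or clinical isolates; E. coli O18:K1:H7 Bort is an encapsulated isolate from neonatal spinal fluid, and the S. aureus isolate is MRSA.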

[2] = tested on: Escherichia coli; assay: Minimum inhibitory concentration (lowest peptide concentration) required to prevent visible bacterial growth after 18 hr of incubation at 37 C in Mueller-Hinton broth against Escherichia coli D22; format: functional; how it was run: as §1
[3] = tested on: Salmonella enteritidis; assay: Minimum inhibitory concentration (lowest peptide concentration) required to prevent visible bacterial growth after 18 h of incubation at 37 C in Mueller-Hinton broth against […]; format: functional, Salmonella enterica subsp. enterica serovar Enteritidis; conditions: Salmonella enterica; how it was run: as §1
[4] = tested on: Escherichia coli; assay: Minimum inhibitory concentration (lowest peptide concentration) required to prevent visible bacterial growth after 18 hr of incubation at 37 C in Mueller-Hinton broth against Escherichia coli D21; format: functional; how it was run: as §1
[5] = tested on: Pseudomonas aeruginosa; assay: Minimum inhibitory concentration (lowest peptide concentration) required to prevent visible bacterial growth after 18 hr of incubation at 37 C in Mueller-Hinton broth against Pseudomonas aeruginosa ATCC 27853; format: functional; conditions: ATCC 27853, 18 h; how it was run: as §1
[6] = tested on: Klebsiella pneumoniae; assay: Minimum inhibitory concentration (lowest peptide concentration) required to prevent visible bacterial growth after 18 hr of incubation at 37 C in Mueller-Hinton broth against Klebsiella pneumoniae 79; format: functional; how it was run: as §1
[7] = tested on: Klebsiella pneumoniae; assay: Minimum inhibitory concentration (lowest peptide concentration) required to prevent visible bacterial growth after 18 hr of incubation at 37 C in Mueller-Hinton broth against Klebsiella pneumoniae 22; format: functional; how it was run: as §1
[8] = tested on: Escherichia coli; assay: Minimum inhibitory concentration (lowest peptide concentration) required to prevent visible bacterial growth after 18 hr of incubation at 37 C in Mueller-Hinton broth against Escherichia coli ATCC 25922; format: functional; conditions: ATCC 25922, 18 h; how it was run: as §1
[9] = tested on: Salmonella typhimurium; assay: Minimum inhibitory concentration (lowest peptide concentration) required to prevent visible bacterial growth after 18 hr of incubation at 37 C in Mueller-Hinton broth against Salmonella Typhimurium ATCC 14028; format: functional, Salmonella enterica subsp. enterica serovar Typhimurium; conditions: Salmonella enterica; how it was run: as §1
[10] = tested on: Staphylococcus epidermidis; assay: Minimum inhibitory concentration (lowest peptide concentration) required to prevent visible bacterial growth after 18 hr of incubation at 37 C in Mueller-Hinton broth against Staphylococcus epidermidis 4; format: functional; how it was run: as §1
[11] = tested on: Acinetobacter baumannii; assay: Minimum inhibitory concentration (lowest peptide concentration) required to prevent visible bacterial growth after 18 hr of incubation at 37 C in Mueller-Hinton broth against Acinetobacter baumannii 118A; format: functional; how it was run: as §1
[12] = tested on: Salmonella enteritidis; assay: Minimum inhibitory concentration (lowest peptide concentration) required to prevent visible bacterial growth after 18 hr of incubation at 37 C in Mueller-Hinton broth against Salmonella enteritidis D5; conditions: Salmonella enterica
[13] = tested on: Escherichia coli; assay: Minimum inhibitory concentration (lowest peptide concentration) required to prevent visible bacterial growth after 18 hr of incubation at 37 C in Mueller-Hinton broth against Escherichia coli O18:K1:H7; format: functional; how it was run: as §1
[14] = tested on: Escherichia coli; assay: Minimum inhibitory concentration (lowest peptide concentration) required to prevent visible bacterial growth after 18 hr of incubation at 37 C in Mueller-Hinton broth against Escherichia coli ML-35; format: functional; how it was run: as §1

Row | SMILES | MIC [1] [µM] | MIC [2] [µM] | MIC [3] [µM] | MIC [4] [µM] | MIC [5] [µM] | MIC [6] [µM] | MIC [7] [µM] | MIC [8] [µM] | MIC [9] [µM] | MIC [10] [µM] | MIC [11] [µM] | MIC [12] [µM] | MIC [13] [µM] | MIC [14] [µM]
1 | CC[C@H](C)[C@H](NC(=O)[C@@H]1CCCN1C(=O)[C@H](CCCN=C(N)N)NC(=O)[C@@H]1CCCN1C(=O)[C@H](Cc1c[nH]cn1)NC(=O)[C@H](CO)NC(=O)[C@@H](NC(=O)[C@@H]1CCCN1C(=O)[C@H](CCCN=C(N)N)NC(=O)[C@@H]1CCCN1C(=O)[C@H](CO)NC(=O)[C@H](Cc1ccc(O)cc1)NC(=O)[C@@H]1CCCN1C(=O)[C@H](CCCN=C(N)N)NC(=O)[C@@H]1CCCN1C(=O)[C@H](CCCCN)NC(=O)CN)[C@@H](C)O[C@H]1O[C@H](CO)[C@H](O)[C@H](O)[C@H]1O)C(=O)N[C@@H](CCCN=C(N)N)C(=O)N[C@H](C(=O)O)C(C)C (H-GKPRPYSPRPT(X1)SHPRPIRV-OH) | > 64 | 2 (≈ 4.72 µg/mL) | 4 (≈ 9.44 µg/mL) | > 64 | > 128 | 32 (≈ 75.5 µg/mL) | 32 (≈ 75.5 µg/mL) | 2 (≈ 4.72 µg/mL) | 8 (≈ 18.9 µg/mL) | > 64 | > 128 | 2 (≈ 4.72 µg/mL) | 2 (≈ 4.72 µg/mL) | 2 (≈ 4.72 µg/mL)
2 | CC[C@H](C)[C@H](NC(=O)[C@@H]1CCCN1C(=O)[C@H](CCCN=C(N)N)NC(=O)[C@@H]1CCCN1C(=O)[C@H](Cc1c[nH]cn1)NC(=O)[C@H](CO)NC(=O)[C@@H](NC(=O)[C@@H]1CCCN1C(=O)[C@H](CCCN=C(N)N)NC(=O)[C@@H]1CCCN1C(=O)[C@H](CO)NC(=O)[C@H](Cc1ccc(O)cc1)NC(=O)[C@@H]1CCCN1C(=O)[C@H](CCCN=C(N)N)NC(=O)[C@@H]1CCCN1C(=O)[C@H](CCCCN)NC(=O)CN)[C@@H](C)O[C@H]1O[C@H](CO)[C@@H](O)[C@H](O)[C@H]1NC(C)=O)C(=O)N[C@@H](CCCN=C(N)N)C(=O)N[C@H](C(=O)O)C(C)C (H-GKPRPYSPRPT(X2)SHPRPIRV-OH) | > 64 | 1 (≈ 2.4 µg/mL) | 2 (≈ 4.8 µg/mL) | 8 (≈ 19.2 µg/mL) | > 128 | 8 (≈ 19.2 µg/mL) | 4 (≈ 9.61 µg/mL) | 1 (≈ 2.4 µg/mL) | 2 (≈ 4.8 µg/mL) | > 64 | > 128 | 1 (≈ 2.4 µg/mL) | 1 (≈ 2.4 µg/mL) | 1 (≈ 2.4 µg/mL)
3 | CC[C@H](C)[C@H](NC(=O)[C@@H]1CCCN1C(=O)[C@H](CCCN=C(N)N)NC(=O)[C@@H]1CCCN1C(=O)[C@H](Cc1c[nH]cn1)NC(=O)[C@H](CO)NC(=O)[C@@H](NC(=O)[C@@H]1CCCN1C(=O)[C@H](CCCN=C(N)N)NC(=O)[C@@H]1CCCN1C(=O)[C@H](CO)NC(=O)[C@H](Cc1ccc(O)cc1)NC(=O)[C@@H]1CCCN1C(=O)[C@H](CCCN=C(N)N)NC(=O)[C@@H]1CCCN1C(=O)[C@H](CCCCN)NC(=O)CN)[C@@H](C)O[C@@H]1O[C@H](CO)[C@H](O)[C@H](O)[C@H]1O)C(=O)N[C@@H](CCCN=C(N)N)C(=O)N[C@H](C(=O)O)C(C)C (H-GKPRPYSPRPT(βGal)SHPRPIRV-OH) | > 64 | 2 (≈ 4.72 µg/mL) | 4 (≈ 9.44 µg/mL) | > 64 | > 128 | 8 (≈ 18.9 µg/mL) | 16 (≈ 37.8 µg/mL) | 4 (≈ 9.44 µg/mL) | 8 (≈ 18.9 µg/mL) | > 64 | > 128 | 4 (≈ 9.44 µg/mL) | 2 (≈ 4.72 µg/mL) | 1 (≈ 2.36 µg/mL)
